NS3 helicase inh – inhibitors of Hepatitis C virus NS3 helicase; NS3 helicase DNA unwinding, Cy5 molecular beacon fluorescence; 0.56% of 290,000 active; AID 1800; inhibition, % at 10.9 µM;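 active = inhibition above the mean of all tested compounds plus 3 SD, set per campaign, cut at about 35% in these data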
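Control set: DMSO versus 110 µM thioflavine S; Material: NS3 helicase fragment of HCV; Measured by: Cy5 fluorescence at 0 and 60 min, beacon hairpin quenching; Read-out basis: percent inhibition from t60/t0 fluorescence ratio; Times: reaction time 60 min, 25 °C; Repeats: single replicate; Compound dosing: single dose, 10.9 µM nominal final, DMSO 0.8% final.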
UPR CHOP act – activators of apoptotic arm of unfolded protein response (CHOP); activation, % at 10 µM; CHO-CHOP luciferase reporter, UPR activation, luminescence; percent of tunicamycin response over DMSO baseline; 0.34% of 330,000 active;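 active = at 10 µM dose, activation of 40% or more, normalized to positive control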
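assay system = CHO CHOP reporter cells | amount = 500 CHO-CHOP cells per well | buffer or medium = F12 with 10% FBS | incubation = 16-18 h cell attachment, then 6 h compound exposure, 37 °C | detection = luminescence read with Steady-Glo | read-out = percent activation relative to tunicamycin control | controls = tunicamycin high control, DMSO low control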
p97 ATPase inh – blocks human p97 ATPase activity. recombinant p97 ATPase, Kinase-Glo ATP luminescence, 3 h. inhibition, % at 8 µM. 0.42% of 220,000 active; in the data active = inhibition above about 15%
CHOP inh – inhibitors of CHOP induction in ER stress response; CHO-K1 CHOP-promoter luciferase, tunicamycin-induced, 15-18 h; inhibition, % at 10 µM; 3.8% of 220,000 active;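 active = compounds that reduced the stress-induced luciferase reporter signal by more than about 70% of percent inhibition, limit read from the data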
PfM18AAP inh-1 – blocks P. falciparum M18 aspartyl aminopeptidase; 1.2% of 290,000 active; AID 1822; recombinant PfM18AAP, H-Glu-NHMec fluorogenic cleavage; inhibition, % at 7.35 µM;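 active = inhibition above the campaign mean inhibition over all tested compounds plus 3 SD, cut at about 28% in these data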
XBP1 UPR activ – adaptive UPR (XBP1) activation; CHO-XBP1 luciferase reporter, IRE1-XBP1 UPR activation, luminescence; percent of tunicamycin response, DMSO as zero; activation, % at 20 µM; 0.33% of 330,000 active;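 active = versus positive control, 20 µM dose yields 30% or more activation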
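incubation = overnight seeding at 37 °C, 6 h compound treatment at 37 °C | assay system = CHO-XBP1 cells stably carrying IRE1-XBP1-driven luciferase reporter | input = 1000 cells per well | detection = luciferase luminescence | dosing = single point, 20 µM final compound, 1% DMSO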
PfM18AAP inh-2 – PfM18AAP inhibition, confirmation. shares compounds with PfM18AAP inh-1. recombinant PfM18AAP, H-Glu-NHMec fluorogenic cleavage. inhibition, % at 7.35 µM. 28% of 2,400 active. AID 2170;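 active = mean inhibition over replicate wells above the hit cutoff set for the earlier primary screen, cut at about 29% in these data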
CTSL1 confirm – counter-screen for PFM18AAP inhibitors: confirmation of human cathepsin L inhibitors | shares compounds with PfM18AAP inh-1 | purified cathepsin L1, Z-Leu-Arg-MCA fluorescence | inhibition, % at 5.96 µM | 2,400 tested, under 10 active;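 active = average inhibition across replicates above the hit cutoff set in the earlier primary screen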
Target sequence (P07711 whole entry, looked up): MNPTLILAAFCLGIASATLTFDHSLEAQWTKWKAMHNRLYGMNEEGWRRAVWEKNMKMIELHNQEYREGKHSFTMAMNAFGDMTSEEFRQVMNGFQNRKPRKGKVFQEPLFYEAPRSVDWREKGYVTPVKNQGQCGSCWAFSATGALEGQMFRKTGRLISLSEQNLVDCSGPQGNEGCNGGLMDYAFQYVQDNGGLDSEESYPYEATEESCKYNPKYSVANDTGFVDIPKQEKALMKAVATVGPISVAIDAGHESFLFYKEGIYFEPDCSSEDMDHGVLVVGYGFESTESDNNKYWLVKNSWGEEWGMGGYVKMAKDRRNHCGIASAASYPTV
Numbers stand for hits; n = inactive; x = not tested or not shown. Most compounds without a hit are left out; they make up all but 4.5% or so of the library.

SMILES	NS3 helicase inh	UPR CHOP act	p97 ATPase inh	CHOP inh	PfM18AAP inh-1	XBP1 UPR activ	PfM18AAP inh-2	CTSL1 confirm
COc1cccc(N=Nc2c(N)[nH]n3c(=O)cc(-c4ccccc4)nc23)c1	n	n	n	n	n	n	x	x
O=C(NCc1ccccn1)c1ccc(OC2CCN(Cc3ccc(CO)o3)CC2)cc1	n	n	x	x	n	n	x	x
Cc1c(Cl)cccc1N1C(=O)CC(N(O)c2ccccc2)C1=O (centres undefined)	n	n	n	n	33	n	n	n
COc1cc(/C=N/NC(=S)Nc2cccc(S(=O)(=O)N(C)C)c2)cc(OC)c1O	n	n	n	n	43	n	n	n
COc1ccc(-c2cc(=O)oc3c(C)c(OC(C)C(C)=O)ccc23)cc1 (centres undefined)	n	n	x	x	n	n	x	x
O=C(Cn1nnc(-c2ccc(Cl)cc2)n1)NC1CC2CCC1C2 (centres undefined)	n	n	n	n	n	n	x	x
COc1cc(N/N=C(\C)c2ccc(O)c(C)c2)nc(-c2ccccc2)n1	n	n	n	n	n	n	x	x
CCOC(=O)C1=C(O)/C(=C\c2cccs2)N=C1C	n	n	n	n	n	n	x	x
CC(C)[N+]1=C2C=CC=CC=C2SC12C([N+](=O)[O-])=CC(=[N+]([O-])[O-])C=C2[N+](=O)[O-] (centres undefined)	n	n	n	n	n	n	x	x
COc1cc(/C=N/Nc2ccccc2C(F)(F)F)ccc1O	n	n	n	n	39	n	n	n
CN(CCOC(=O)/C=C/c1ccco1)Cc1ccccc1	n	n	n	n	n	n	x	x
CC(=O)c1ccc(NC(=O)CN2C(=O)COc3ccc(S(=O)(=O)N4CCCC4)cc32)cc1	n	n	x	x	n	n	x	x
O=C(CN1C(=O)NC2(CCc3ccccc32)C1=O)Nc1ccccc1C(F)(F)F (centres undefined)	x	n	x	x	x	n	x	x
Cc1ccc(S(=O)(=O)Nc2nc(C)cc(NN)n2)cc1	n	n	n	n	40	n	29	n
Cc1cc(/C=N/NC(=O)c2cccc(N(C)C)c2)c(C)n1-c1cc(C(=O)O)cc(C(=O)O)c1	n	n	n	n	n	n	x	x
N#CC1=C(N)NC(=S)C(C(N)=O)C1c1ccc([N+](=O)[O-])cc1 (centres undefined)	n	n	n	n	48	n	35	n
Cc1ccc(C(=O)NN2C(=O)CSC2=S)cc1	n	n	n	n	n	n	x	x
CCN1C(=O)N(C)[C@@H](c2ccccc2)C(C(C)=O)=C1C	x	n	x	x	x	n	x	x
CCC1=NN2C(=N)/C(=C\c3cccn3-c3ccc(Cl)cc3)C(=O)N=C2S1	n	n	n	n	n	n	x	x
CCc1cc(=O)oc2cc(C)cc(OCC(=O)N3CCC(C(=O)NC(C)C)(c4ccccc4)CC3)c12	n	n	x	x	n	n	x	x
O=[N+]([O-])c1ccc(NNS(=O)(=O)c2cc(Cl)ccc2Cl)nc1	n	n	x	x	55	n	n	n
S=c1nc(-c2ccco2)[nH][nH]1	n	n	n	74	44	n	n	n
Cc1cc(C)nc(Sc2nc(Cl)nc(N(c3ccccc3)c3ccccc3)n2)n1	n	n	n	n	47	n	n	n
O=C1CC(=O)N(c2ccccc2)c2ccccc21	n	n	n	n	n	n	x	x
C=C1/C=C(\C)C(C)(O)CC(O)CC(=O)C(O)C(O)C(C)CC(C)OC(=O)/C(C)=C/CC/C=C/C(OC)C(O)CC(C)C1 (centres undefined)	x	n	x	x	x	n	x	x
FC(F)Oc1ccc(/C=N/n2c(Cc3ccc(Br)cc3)n[nH]c2=S)cc1	n	n	x	x	46	n	n	n
O=C(Cc1ccc(F)cc1)Nc1ccccc1N1CCCC1	n	n	x	x	33	n	n	n
CC1CN(S(=O)(=O)c2cc(C(=O)NCCC3=CCCCC3)ccc2Cl)CC(C)O1 (centres undefined)	x	n	x	x	x	n	x	x
COc1cc(/C=N\Nc2nncn2N)ccc1OC(C)=O	n	n	x	x	53	n	n	n
CC(C)[C@H](NC(=O)c1nn(Cc2ccccc2)c(=O)c2ccccc12)C(=O)O	n	n	x	x	36	n	n	n

High-throughput results (PubChem)
